Measurements: ChEMBL document CHEMBL4177759 (J Med Chem, 2018)
One block for each compound: values may come before it.

Experiments:
[1] = Prodrug conversion in mouse jejunum homogenate assessed as mebendazole formation by measuring remaining parent drug at 10 uM measured at 60 mins by LC-MS/MS method; type: ADME, tissue-based; conditions: in vitro, 1 h
Method in brief: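 Washed mouse jejunum diluted 10-fold in 0.1 M potassium phosphate buffer, probe-sonicated; homogenate spiked with 10 µM prodrug; triplicate aliquots at 0 and 60 min quenched with ice-cold acetonitrile plus losartan; prodrug remaining by LC-MS/MS peak-area ratio to internal standard.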

[2] = Prodrug conversion in mouse liver microsomes assessed as mebendazole formation by measuring remaining parent drug at 10 uM measured at 60 mins by LC-MS/MS method; type: ADME, microsome; conditions: 1 h
Method in brief: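 Mouse liver microsomes (0.5 mg/mL) with 10 µM prodrug in 100 mM potassium phosphate, pH 7.4, reaction started by adding microsomes; triplicate samples at 0 and 60 min quenched with ice-cold acetonitrile containing losartan; prodrug disappearance by LC-MS/MS.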

[3] = Prodrug conversion in naive mouse plasma assessed as mebendazole formation by measuring remaining parent drug at 10 uM measured at 60 mins by LC-MS/MS method; type: ADME, cell-free; conditions: 1 h
Method in brief: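 Prodrug spiked at 10 µM into 1 mL naive mouse plasma, incubated on orbital shaker at 37 °C; triplicate aliquots at 0 and 60 min quenched with ice-cold acetonitrile plus losartan internal standard; remaining prodrug by LC-MS/MS.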

[4] = Solubility of the compound in 0.01 M PBS after 24 hrs by shake flask method; type: physicochemical; conditions: buffer
[5] = Chemical stability of the compound in 0.01 M PBS at 10 uM after 60 mins by LC-MS/MS method; type: physicochemical; conditions: buffer, 1 h
Method in brief: (§1)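 Prodrug from 10 mM DMSO stock spiked to 10 µM final in preheated PBS at 37 °C; aliquots taken over 60 min, quenched with cold acetonitrile containing losartan internal standard, diluted with water, and intact prodrug measured by LC-MS/MS.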

[6] = Prodrug conversion in CD1 mouse plasma assessed as mebendazole formation at 30 mg/kg mebendazole equivalent administered single dose via oral gavage measured at 60 mins by LC-MS/MS method; type: ADME, organism-based; conditions: in vivo, 1 h
[7] = mouse, in vivo, po, 30 mg/kg, 0.5 h
[8] = Chemical stability of the compound in 0.01 M PBS assessed as parent compound remaining at 10 uM after 60 mins by LC-MS/MS method; type: physicochemical; conditions: read-out: Stability; method in brief: as §1
[9] = Plasma concentration in CD1 mouse at 30 mg/kg administered single dose via oral gavage measured at 60 mins by LC-MS/MS method; type: ADME, organism-based
[10] = Cmax in CD1 mouse at 1.5 mg/kg, iv at 5 mins by LC-MS/MS method; type: ADME, organism-based; design: dose 1.5 mg/kg, route intravenous; conditions: in vivo
Method in brief: (§2)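 Male CD-1 mice (25–30 g) received single IV dose 1.5 mg/kg MBZ-C dissolved just before dosing in 1% DMSO, 10% Cremophor EL, 89% saline; sacrificed by CO2 at set times; plasma extracted with acetonitrile containing losartan internal standard and MBZ measured by LC-MS/MS against naive-matrix calibration (0.001-50 nmol/g).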

[11] = Half life in CD1 mouse at 1.5 mg/kg, iv by LC-MS/MS method; type: ADME, organism-based; conditions: in vivo; method in brief: as §2
[12] = Cmax in Beagle dog at 0.3 mg/kg, iv at 5 mins by LC-MS/MS method; type: ADME, organism-based, Canis lupus familiaris; design: dose 0.3 mg/kg, route intravenous; conditions: in vivo
Method in brief: (§3)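 Male beagle dogs (n=2) given single IV bolus of MBZ-C at 0.3 mg/kg in co-solvent vehicle (1% DMSO, 10% Cremophor EL). Jugular vein blood (~1 mL) by direct puncture at set times into sodium heparin tubes, kept on wet ice, spun 3,000 × g 5 min 4 °C, plasma stored -80 °C; MBZ quantified by LC-MS/MS.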

[13] = Half life in Beagle dog at 0.3 mg/kg, iv by LC-MS/MS method; type: ADME, organism-based, Canis lupus familiaris; conditions: in vivo; method in brief: as §3
[14] = Tmax in CD1 mouse at 1.5 mg/kg, iv by LC-MS/MS method; type: ADME, organism-based; conditions: in vivo; method in brief: as §2
[15] = Tmax in Beagle dog at 0.3 mg/kg, iv by LC-MS/MS method; type: ADME, organism-based, Canis lupus familiaris; conditions: in vivo; method in brief: as §3
[16] = AUC (0 to t) in CD1 mouse at 1.5 mg/kg, iv by LC-MS/MS method; type: ADME, organism-based; conditions: in vivo; method in brief: as §2
[17] = AUC (0 to t) in Beagle dog at 0.3 mg/kg, iv by LC-MS/MS method; type: ADME, organism-based, Canis lupus familiaris; conditions: in vivo; method in brief: as §3
[18] = Clearance in CD1 mouse at 1.5 mg/kg, iv by LC-MS/MS method; type: ADME, organism-based; conditions: in vivo; method in brief: as §2
[19] = Clearance in Beagle dog at 0.3 mg/kg, iv by LC-MS/MS method; type: ADME, organism-based, Canis lupus familiaris; conditions: in vivo; method in brief: as §3
[20] = Volume of distribution in CD1 mouse at 1.5 mg/kg, iv by LC-MS/MS method; type: ADME, organism-based; conditions: in vivo; method in brief: as §2
[21] = Volume of distribution in Beagle dog at 0.3 mg/kg, iv by LC-MS/MS method; type: ADME, organism-based, Canis lupus familiaris; conditions: in vivo; method in brief: as §3
[22] = Cmax in CD1 mouse plasma at 30 mg/kg administered via oral gavage at 60 mins by LC-MS/MS method; type: ADME, organism-based; design: dose 30 mg/kg, route oral
Method in brief: (§4)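 Male CD-1 mice dosed once by oral gavage, 30 mg/kg MBZ equivalent, formulated just before dosing in 5% ethanol, 5% polysorbate 80, 90% water; plasma and brain collected at set times after CO2 euthanasia; MBZ by LC-MS/MS; AUC0-t by log-linear trapezoidal rule; brain/plasma ratio as ratio of mean AUC0-t values.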

[23] = Tmax in CD1 mouse plasma at 30 mg/kg administered via oral gavage by LC-MS/MS method; type: ADME, organism-based; method in brief: as §4
[24] = AUC (0 to t) in CD1 mouse plasma at 30 mg/kg administered via oral gavage by LC-MS/MS method; type: ADME, organism-based; method in brief: as §4
[25] = Oral bioavailability in CD1 mouse plasma at 30 mg/kg administered via gavage by LC-MS/MS method; type: ADME, organism-based
[26] = Cmax in CD1 mouse brain at 30 mg/kg administered via oral gavage at 60 mins by LC-MS/MS method; type: ADME, organism-based; design: dose 30 mg/kg, route oral; conditions: in vivo, 1 h; method in brief: as §4
[27] = Tmax in CD1 mouse brain at 30 mg/kg administered via oral gavage by LC-MS/MS method; type: ADME, organism-based; method in brief: as §4
[28] = AUC (0 to t) in CD1 mouse brain at 30 mg/kg administered via oral gavage by LC-MS/MS method; type: ADME, organism-based; conditions: in vivo; method in brief: as §4
[29] = Ratio of drug level in brain to plasma in CD1 mouse at 30 mg/kg administered via oral gavage by LC-MS/MS method; type: ADME, organism-based; conditions: brain and plasma, read-out: BPR; method in brief: as §4
[30] = Cmax in Beagle dog at […], po measured at 2 hrs by LC-MS/MS method; type: ADME, organism-based, Canis lupus familiaris; design: dose 2.5 mg/kg, route oral; conditions: in vivo
[31] = Tmax in Beagle dog at […], po by LC-MS/MS method; type: ADME, organism-based, Canis lupus familiaris; conditions: in vivo
[32] = AUC (0 to t) in Beagle dog at […], po by LC-MS/MS method; type: ADME, organism-based, Canis lupus familiaris; conditions: in vivo
[33] = Oral bioavailability in Beagle dog at […] by LC-MS/MS method; type: ADME, organism-based, Canis lupus familiaris; conditions: in vivo
[34] = Oral bioavailability in human at 1.7 ug; type: ADME, organism-based; conditions: in vivo
[35] = Oral bioavailability in human at 1.18 ug; type: ADME, organism-based; conditions: in vivo

Compound: COC(=O)Nc1nc2cc(C(=O)c3ccccc3)ccc2n1COP(=O)(O)O
Stability [1]: 35%
Stability [2]: 100%
Stability [3]: 62%
solubility [4]: Soluble
Stability [5]: Stable
Drug metabolism [6]: 8.53 nmol/mL

Compound: COC(=O)Nc1nc2cc(C(=O)c3ccccc3)ccc2n1COC(=O)OC[C@H]1OC(O)[C@H](O)[C@@H](O)[C@@H]1O (some centres not stated)
Stability [1]: 4%
Stability [2]: 27%
Stability [3]: 18%
solubility [4]: Soluble
Stability [5]: Stable

Compound: COC(=O)Nc1nc2cc(C(=O)c3ccccc3)ccc2n1COP(=O)(O)OCOC(=O)OC(C)C
Stability [1]: 1%
Stability [2]: 14%
Stability [3]: 73%
Stability [5]: Stable
Drug metabolism [6]: 10.35 nmol/mL
Cmax [7]: 12.2 µM

Compound: COC(=O)Nc1nc2ccc(C(=O)c3ccccc3)cc2[nH]1 [MEBENDAZOLE]
Stability [1]: 100%
Stability [2]: 100%
Stability [3]: 100%
concentration at 1 h [9]: 2.86 µM
Cmax [10]: 5.3 µM
half-life [11]: 43.8 min
Cmax [12]: 2.2 µM
half-life [13]: 43.2 min
Tmax [14]: 4.98 min
Tmax [15]: 4.98 min
AUC(0-t) [16]: 2700 nM·h
AUC(0-t) [17]: 900 nM·h
clearance [18]: 1.64 L/h/kg
clearance [19]: 1.33 L/h/kg
Vd [20]: 1.4 L/kg
Vd [21]: 1.3 L/kg
Cmax [22]: 5.1 µM
Tmax [23]: 60 min
AUC(0-t) [24]: 12900 nM·h
bioavailability [25]: 24%
Cmax [26]: 5.1 nmol/g
Tmax [27]: 60 min
AUCt [28]: 13.1 nmol·h/g
Kp [29]: 1
Cmax at 2 h [30]: 0.2 µM
Tmax [31]: 120 min
AUC(0-t) [32]: 800 nM·h
bioavailability [33]: 11%
bioavailability [34]: 17%
bioavailability [35]: 22%

The next lines start with the values.

Stability [1]: 18%
Stability [2]: 29%
Stability [3]: 0%
solubility [4]: Soluble
Stability [5]: Stable
Drug metabolism [6]: 8.72 nmol/mL
Compound: COC(=O)Nc1nc2cc(C(=O)c3ccccc3)ccc2n1COC(=O)CNC(=O)[C@H](CC(C)C)NC(C)=O

solubility [4]: Soluble
Stability [5]: Stable
Compound: COC(=O)Nc1nc2cc(C(=O)c3ccccc3)ccc2n1COC(=O)OC(C)C

solubility [4]: Soluble
remaining at 1 h, 10 µM [8]: 0%
Compound: COC(=O)Nc1nc2cc(C(=O)c3ccccc3)ccc2n1COC(=O)CC[C@H](N)C(=O)O

Stability [1]: 30%
Stability [2]: 24%
Stability [3]: 78%
solubility [4]: Soluble
Stability [5]: Stable
Compound: COC(=O)Nc1nc2cc(C(=O)c3ccccc3)ccc2n1COC(=O)CCC(=O)O
